TNAP act hi DEA: TNAP (human) activation, high acceptor; 200,000 tested, under 10 active; activation factor at 20 µM; purified TNAP, CDP-star luminescence, 1 M DEA, 30 min; active compounds read high; 0 = EDTA background, 1 = DMSO-only activity;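 active = activation factor at least 2 at 20 µM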
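Measured by: Luminescent substrate turnover signal | Test system: Human TNAP | Input: TNAP 1/800 final | Dosing: 20 µM single point | Schedule: 30 min, room temperature | Controls: EDTA wells as negative control, DMSO wells as positive control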
TNAP inh no acc: inhibitors of human TNAP without phosphate acceptor. purified TNAP, CDP-star luminescence, 30 min. inhibition, % at 20 µM. 200,000 tested, 0.26% active. AID 1012;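 active = tissue-nonspecific alkaline phosphatase inhibition above about 50% at 20 µM in the single-dose screen, limit read from the data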;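 note: 0% = DMSO negative control and 100% = EDTA positive control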
Ins promoter up: MIN6 insulin promoter up-regulation; MIN6 insulin promoter-GFP reporter, high-content imaging; active compounds read high; z-score at 5 µM; 190,000 tested, 0.3% active; AID 1625;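 active = z-score above 3 at 5 µM with at least 500 cells counted in the well; inconclusive = wells under 500 cells, flagged as cytotoxic or low count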
NCF1 inh: blocks human p47phox regulatory protein of NADPH oxidases. p47phox/p22phox peptide binding, fluorescence polarization, 2 h. 220,000 tested, 0.53% active. AID 1274. inhibition, % at 24.7 µM;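 active = inhibition above about 30%, limit read from the data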;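 note: 0% = p47phox with labelled peptide and 100% = labelled peptide alone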
Target sequence (P14598 whole entry, looked up): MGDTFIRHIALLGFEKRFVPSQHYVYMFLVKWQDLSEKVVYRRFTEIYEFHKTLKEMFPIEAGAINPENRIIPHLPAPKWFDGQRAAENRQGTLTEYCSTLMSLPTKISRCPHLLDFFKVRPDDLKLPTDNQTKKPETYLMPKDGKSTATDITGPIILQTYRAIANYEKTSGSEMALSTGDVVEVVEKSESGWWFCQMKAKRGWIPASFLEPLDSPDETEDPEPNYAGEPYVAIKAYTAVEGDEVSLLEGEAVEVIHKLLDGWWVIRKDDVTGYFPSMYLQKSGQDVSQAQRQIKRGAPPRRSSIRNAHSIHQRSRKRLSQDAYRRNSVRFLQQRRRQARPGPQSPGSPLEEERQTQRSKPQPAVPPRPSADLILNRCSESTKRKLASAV
TNAP inh hiacc: blocks human TNAP under high phosphate acceptor concentration; inhibition, % at 20 µM; purified TNAP, CDP-star luminescence, 1 M DEA; 200,000 tested, 0.03% active;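 active = over 50% inhibition of tissue-nonspecific alkaline phosphatase at 20 µM in the single-dose screen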;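 note: plate controls were DMSO wells for no effect and EDTA-quenched wells as full inhibition for full effect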
Autophagy HCS: modulators of autophagy. calls only at 10 µM (by protocol). MEF GFP-LC3 puncta imaging; test concentration mostly 10 µM. 190,000 tested, 0.98% active;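 active = percentage of spot-positive cells more than 3 SD above its plate mean, without a fluorescence outlier flag or 80% toxicity; inconclusive = no clear call, values can overlap the other calls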;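 note: spot-positive cell cutoff set from DMSO-treated cells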
* marks the source's active call; other numbers are inactive results; i = inactive; ? = inconclusive; / = not tested or not shown; + = active, no number; ! = a repeat was not active. An excerpt weighted towards active compounds, which were near 1.8% of everything screened.

SMILES	TNAP act hi DEA	TNAP inh no acc	Ins promoter up	NCF1 inh	TNAP inh hiacc	Autophagy HCS
CC1(C)CC(=O)c2c(Cc3ccccc3)n[nH]c2C1	1	88*	-0.95	-6	-2	i
Cc1ccc(/C(CSc2nccn2-c2ncc(C(F)(F)F)cc2Cl)=N\O)cc1	1	2	0.48	+	-3	i
CC(=O)Nc1sc2c(c1C#N)CCCCC2	1	4	/	-7	0	i
CCCCCCCn1c2c(c(=N)c3c1CCC3)CCCC2	1	-11	?	12	0	+
O=C(COC(=O)/C=C/c1ccc(OC(F)F)cc1)NCCN1C(=O)CSC1=O	1	-15	-0.53	46*	0	i
c1ccc2c(c1)ccc1ncccc12	1	-11	-0.37	-6	-3	i
Cn1cc(CNCc2cn(C)nc2-c2ccc(C3CCCCC3)cc2)cn1	1	-8	-0.72	-8	-5	i
Nc1nc(SCC(=O)NCc2ccccc2)n[nH]1	1	-5	0.57	-13	-3	i
Cc1ccc(NC(=S)Nc2ccccn2)cc1C	/	/	0.36	-16	/	/
Cc1ccccc1OCc1n(CC(=O)OC2CC(C)CCC2C(C)C)c2ccccc2[n+]1C (stereo unspecified)	1	0	-5.1	39*!	0	+
CCCn1c(=O)c(C(=O)Nc2ccccc2C(=O)OC)c(O)c2ccccc21	1.1	-11	0.67	45*	-7	i
O=C1c2ccccc2-c2onc3ccc(Oc4ccccc4)c1c23	0.7	12	1.3	-79	27	+
COC(=O)C1=C(C(=O)OC)C2C(C)=CC(C)=CN2C(C(=O)OC)=C1C(=O)OC (stereo unspecified)	1.1	-9	0.37	-3	-7	i
O=C(OCC(=O)N1CCN(C(=O)c2ccco2)CC1)c1ccccc1OCc1ccccc1	1.1	-9	12*	-6	-6	i
COc1ccc(-c2csc(/C(C#N)=C/Nc3cc4oc5ccccc5c4cc3OC)n2)cc1	1	2	/	-95	2	+
Cc1ccc(Nc2nnc(SCC(=O)N(C)C3CCS(=O)(=O)C3)s2)cc1 (stereo unspecified)	1	-8	-0.06	15	-5	i
CCCCC(=O)Nc1ccc(N2CCN(C(=O)CC)CC2)cc1	1	-7	/	-8	-1	i
Cc1cc(NC(c2cccnc2)c2ccc3cccnc3c2O)no1 (stereo unspecified)	1.1	-28	-3.9	-6	-7	i
CCc1c(C)sc(NC(=O)OC)c1C(=O)N1CCCCC1	1	-11	/	37*	-3	i
Cc1nc2ccccc2c2c1CC(C(C)(Cl)Br)O2 (stereo unspecified)	/	/	?	-6	/	/
CCCC(=O)c1c(C)c2ccccc2n1C	1	-6	3*	2	0	i
CCOc1cc(/C=C2\CCC/C(=C\c3cc(Cl)c(O)c(OCC)c3)C2=O)cc(Cl)c1O	0.5	49	0.88	-17	53*	i
CC(=O)Nc1ccc(C(=O)OCC(=O)NC(=O)NC2CCCCC2)cc1	1	-19	1.8	133*	-3	i
Nc1cccc2c1C(=O)N(C(=O)c1cccc(S(=O)(=O)N3CCCC3)c1)C2=O	1	-5	3.1*	2	-2	i
COc1cccc(CN2C(=O)CCC2(C)C(=O)NC2CCCC2)c1 (stereo unspecified)	1	-20	0.3	-1	-4	i
SMILES	TNAP act hi DEA	TNAP inh no acc	Ins promoter up	NCF1 inh	TNAP inh hiacc	Autophagy HCS
Cc1ccc(NC(=O)c2ccccc2Br)cc1S(=O)(=O)N(C)C	1.1	-11	0.61	-2	-6	i
CC1=NN(c2ccccc2)C(=O)/C1=C/C=C/c1ccc(N(C)C)cc1	0.5	50*	0.05	44*	54*	i
CN(C)/C=C(\C#N)C(=O)Nc1ccc(O)cc1F	1	-13	0.79	-3	-4	i
COc1cccc2sc(Nc3nnc(-c4cccs4)o3)nc12	1.1	-12	-0.26	-19	-6	+
COCCNC(=S)N/N=C(\C)c1ccc2cc(OC)ccc2c1	1	-2	3.4*	-6	3	i
O=C(CN1C2=NCCCN2c2ccccc21)c1ccc(Cl)cc1Cl	1	1	-2.1	2	-4	i

Assay outcomes from PubChem BioAssay.
